According to ChEMBL document CHEMBL1914435, “Synthesis and evaluation of novel macrocyclic antifungal peptides” (2011):
In brackets after ≈: the same amount, converted by molar mass. Each block holds one compound with its values, some of them ahead of it. Activity calls are given as the source filed them. The calls are words filed in the database; no cut-off is given here. Starred links: 1 amine or outer side, 2 acyl side, 3 side chain; linkers in the order of their positions; H or OH if unused. Positions of bridges follow the written chain, without caps; N, C: chain ends. Non-standard residues stand in square brackets, D forms with d. Residues, ends and D or L forms follow the SMILES beside them. *: point of attachment. pTerphenylCO(4''-OnC5H11) = CCCCCOc1ccc(-c2ccc(-c3ccc(C(=O)*)cc3)cc2)cc1; hTyr = N[C@@H](CCc1ccc(O)cc1)C(=O)O; Ethylenediamine = C(CN[*:2])N[*:1]; Palmitoyl = CCCCCCCCCCCCCCCC(=O)*; Hyp = O=C(O)[C@@H]1C[C@@H](O)CN1; AllylGly = C=CC[C@H](N)C(=O)O; Orn = NCCC[C@H](N)C(=O)O; NHNH2 = NN*

How the values were obtained:
Candida albicans [1] = test: Antifungal activity against Candida albicans CBS 9975 after 24 hrs by broth microdilution method; type: functional; details: for MIC: CBS 9975, 24 h
Method in brief: (§1)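 Broth microdilution in YPD (1% yeast extract, 2% peptone, 1% dextrose). Compounds dissolved in water or 10% DMSO at 1 mg/mL, diluted fivefold in YPD, then serially twofold. CBS yeast isolates were grown on YPD agar for 24 h at 30 °C, then in YPD broth with shaking for 24 h. Inoculum was ~1.5 × 10³ cells/ml. Incubation at 30 °C. MIC read visually at 24 h as the lowest concentration giving full growth inhibition.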

Candida tropicalis = test: Antifungal activity against Candida tropicalis after 24 hrs by broth microdilution method; type: functional, organism-based; method in brief: as §1
Candida albicans [2] = test: Antifungal activity against Candida albicans after 24 hrs by broth microdilution method; type: functional, organism-based; method in brief: as §1
Candida dubliniensis = test: Antifungal activity against Candida dubliniensis after 24 hrs by broth microdilution method; type: functional, organism-based; method in brief: as §1
Candida parapsilosis = test: Antifungal activity against Candida parapsilosis after 24 hrs by broth microdilution method; type: functional, organism-based; method in brief: as §1
Nakaseomyces glabratus = test: Antifungal activity against Candida glabrata after 24 hrs by broth microdilution method; type: functional, organism-based; method in brief: as §1
Pichia kudriavzevii = test: Antifungal activity against Candida krusei after 24 hrs by broth microdilution method; type: functional, organism-based; method in brief: as §1
Candida albicans [3] = test: Antifungal activity against Candida albicans CBS 9975 assessed as enlarged round cells with large vacuoles after 24 hrs by broth microdilution method; type: functional, organism-based
Candida albicans [4] = test: Antifungal activity against Candida albicans CBS 9975 assessed as enlarged round cells with distorted cytoplasm after 24 hrs by broth microdilution method; type: functional, organism-based
Candida albicans [5] = test: Antifungal activity against Candida albicans CBS 9975 assessed as reduction in budding cells after 24 hrs by broth microdilution method; type: functional, organism-based
Candida albicans [6] = test: Antifungal activity against Candida albicans CBS 9975 assessed as agglutinated enlarged round cells after 24 hrs by broth microdilution method; type: functional, organism-based

Compound: CCCCCCCCCCCCCCCC(=O)N[C@H]1CCCC[C@@H](C(N)=O)NC(=O)[C@@H]2C[C@@H](O)CN2C(=O)[C@H](CCCN)NC(=O)[C@H](CCc2ccc(O)cc2)NC(=O)[C@@H]2C[C@@H](O)CN2C(=O)[C@H]([C@@H](C)O)NC1=O
MIC (Candida albicans [1]): > 100 µg/mL

Compound: CCCCCCCCCCCCCCCC(=O)N[C@H]1CCCC[C@@H](C(=O)O)NC(=O)[C@@H]2C[C@@H](O)CN2C(=O)[C@H](CCCN)NC(=O)[C@H](CCc2ccc(O)cc2)NC(=O)[C@@H]2C[C@@H](O)CN2C(=O)[C@H]([C@@H](C)O)NC1=O
MIC (Candida albicans [1]): > 100 µg/mL

Compound: CCCCCOc1ccc(-c2ccc(-c3ccc(C(=O)N[C@H]4CCCC[C@@H](C(=O)O)NC(=O)[C@@H]5C[C@@H](O)CN5C(=O)[C@H](CCCN)NC(=O)[C@H](CCc5ccc(O)cc5)NC(=O)[C@@H]5C[C@@H](O)CN5C(=O)[C@H]([C@@H](C)O)NC4=O)cc3)cc2)cc1
MIC (Candida albicans [1]): > 100 µg/mL

Compound: CCCCCOc1ccc(-c2ccc(-c3ccc(C(=O)N[C@H]4C/C=C\C[C@@H](CO)NC(=O)[C@@H]5C[C@@H](O)CN5C(=O)[C@H](CCCN)NC(=O)[C@H](CCc5ccc(O)cc5)NC(=O)[C@@H]5C[C@@H](O)CN5C(=O)[C@H]([C@@H](C)O)NC4=O)cc3)cc2)cc1
Activity (Candida albicans [1]): Dose-dependent effect
MIC (Candida albicans [1]): > 100 µg/mL

Compound: CCCCCCCCCCCCCCCC(=O)N[C@H]1CSSC[C@@H](C(N)=O)NC(=O)[C@@H]2C[C@@H](O)CN2C(=O)[C@H](CCCN)NC(=O)[C@H](CCc2ccc(O)cc2)NC(=O)[C@@H]2C[C@@H](O)CN2C(=O)[C@H]([C@@H](C)O)NC1=O (Palmitoyl-CT[Hyp][hTyr][Orn][Hyp]C-NH2; disulfide 1-7)
MIC (Candida albicans [1]): > 100 µg/mL

Compound: CCCCCCCCCCCCCCCC(=O)N[C@H]1C/C=C\C[C@@H](C(=O)O)NC(=O)[C@@H]2C[C@@H](O)CN2C(=O)[C@H](CCCN)NC(=O)[C@H](CCc2ccc(O)cc2)NC(=O)[C@@H]2C[C@@H](O)CN2C(=O)[C@H]([C@@H](C)O)NC1=O (Palmitoyl-[AllylGly]T[Hyp][hTyr][Orn][Hyp][AllylGly]-OH; staple (Z) 1-7)
MIC (Candida albicans [1]): > 100 µg/mL

Compound: CCCCCCCCCCCCCCCC(=O)N[C@H]1CCCNC(=O)[C@@H]2C[C@@H](O)CN2C(=O)[C@H]([C@@H](C)O)NC(=O)[C@H](CCc2ccc(O)cc2)NC(=O)[C@@H]2C[C@@H](O)CN2C(=O)[C@H]([C@@H](C)O)NC1=O (Palmitoyl-[Orn]T[Hyp][hTyr]T[Hyp]; lactam 1-C)
Activity (Candida tropicalis): Active
Activity (Candida albicans [2]): Active
Activity (Candida dubliniensis): Active
Activity (Candida parapsilosis): Active
Activity (Nakaseomyces glabratus): Active
Activity (Pichia kudriavzevii): Active
MIC (Candida albicans [1]): 25 µg/mL (≈ 26.1 µM)

Compound: CCCCCOc1ccc(-c2ccc(-c3ccc(C(=O)N[C@H]4C/C=C\C[C@@H](C(=O)NCCN)NC(=O)[C@@H]5C[C@@H](O)CN5C(=O)[C@H](CCCN)NC(=O)[C@H](CCc5ccc(O)cc5)NC(=O)[C@@H]5C[C@@H](O)CN5C(=O)[C@H]([C@@H](C)O)NC4=O)cc3)cc2)cc1 ({pTerphenylCO(4''-OnC5H11)}-[AllylGly]T[Hyp][hTyr][Orn][Hyp][AllylGly]-Ethylenediamine; staple (Z) 1-7)
Activity (Candida albicans [1]): Dose-dependent effect
MIC (Candida albicans [1]): > 100 µg/mL

Compound: CCCCCOc1ccc(-c2ccc(-c3ccc(C(=O)N[C@H]4C/C=C\C[C@@H](C(=O)NN)NC(=O)[C@@H]5C[C@@H](O)CN5C(=O)[C@H](CCCN)NC(=O)[C@H](CCc5ccc(O)cc5)NC(=O)[C@@H]5C[C@@H](O)CN5C(=O)[C@H]([C@@H](C)O)NC4=O)cc3)cc2)cc1 ({pTerphenylCO(4''-OnC5H11)}-[AllylGly]T[Hyp][hTyr][Orn][Hyp][AllylGly]-NHNH2; staple (Z) 1-7)
Activity (Candida albicans [1]): Dose-dependent effect
MIC (Candida albicans [1]): > 100 µg/mL

Compound: CCCCCOc1ccc(-c2ccc(-c3ccc(C(=O)N[C@H]4C/C=C\C[C@@H](C(=O)O)NC(=O)[C@@H]5C[C@@H](O)CN5C(=O)[C@H](CCCN)NC(=O)[C@H](CCc5ccc(O)cc5)NC(=O)[C@@H]5C[C@@H](O)CN5C(=O)[C@H]([C@@H](C)O)NC4=O)cc3)cc2)cc1 ({pTerphenylCO(4''-OnC5H11)}-[AllylGly]T[Hyp][hTyr][Orn][Hyp][AllylGly]-OH; staple (Z) 1-7)
Activity (Candida albicans [3]): Active
Activity (Candida albicans [4]): Active
Activity (Candida albicans [5]): Active
Activity (Candida albicans [1]): Dose-dependent effect
MIC (Candida albicans [1]): > 100 µg/mL
Activity (Candida albicans [6]): Active

Compound: CCCCCOc1ccc(-c2ccc(-c3ccc(C(=O)N[C@H]4C/C=C\C[C@@H](C(=O)OC)NC(=O)[C@@H]5C[C@@H](O)CN5C(=O)[C@H](CCCN)NC(=O)[C@H](CCc5ccc(O)cc5)NC(=O)[C@@H]5C[C@@H](O)CN5C(=O)[C@H]([C@@H](C)O)NC4=O)cc3)cc2)cc1 ({pTerphenylCO(4''-OnC5H11)}-[AllylGly]T[Hyp][hTyr][Orn][Hyp][AllylGly]-OMe; staple (Z) 1-7)
MIC (Candida albicans [1]): > 100 µg/mL

More lines, main results first:

MIC (Candida albicans [1]): > 100 µg/mL
Compound: CCCCCCCCCCCCCCCC(=O)N[C@H]1C/C=C\C[C@@H](C(N)=O)NC(=O)[C@@H]2C[C@@H](O)CN2C(=O)[C@H](CCCN)NC(=O)[C@H](CCc2ccc(O)cc2)NC(=O)[C@@H]2C[C@@H](O)CN2C(=O)[C@H]([C@@H](C)O)NC1=O (Palmitoyl-[AllylGly]T[Hyp][hTyr][Orn][Hyp][AllylGly]-NH2; staple (Z) 1-7)

MIC (Candida albicans [1]): 4.38 µg/mL (≈ 4.51 µM)
Compound: CCCCCCCCCCCCCCCC(=O)N[C@H]1CCCNC(=O)[C@@H]2C[C@@H](O)CN2C(=O)[C@H](CCCN)NC(=O)[C@H](CCc2ccc(O)cc2)NC(=O)[C@@H]2C[C@@H](O)CN2C(=O)[C@H]([C@@H](C)O)NC1=O (Palmitoyl-[Orn]T[Hyp][hTyr][Orn][Hyp]; lactam 1-C)
Activity (Candida tropicalis): Active
Activity (Candida albicans [2]): Active
Activity (Candida dubliniensis): Active
Activity (Candida parapsilosis): Active
Activity (Nakaseomyces glabratus): Active
Activity (Pichia kudriavzevii): Active

MIC (Candida albicans [1]): > 100 µg/mL
Compound: CCCCCOc1ccc(-c2ccc(-c3ccc(C(=O)N[C@H]4CCCCNC(=O)[C@@H]5C[C@@H](O)CN5C(=O)[C@H](CCCN)NC(=O)[C@H](CCc5ccc(O)cc5)NC(=O)[C@@H]5C[C@@H](O)CN5C(=O)[C@H]([C@@H](C)O)NC4=O)cc3)cc2)cc1 ({pTerphenylCO(4''-OnC5H11)}-KT[Hyp][hTyr][Orn][Hyp]; lactam 1-C)
Activity (Candida tropicalis): Active
Activity (Candida albicans [2]): Active
Activity (Candida dubliniensis): Active
Activity (Candida parapsilosis): Active
Activity (Nakaseomyces glabratus): Active
Activity (Pichia kudriavzevii): Active

MIC (Candida albicans [1]): 0.47 µg/mL (≈ 0.442 µM)
Compound: CCCCCOc1ccc(-c2ccc(-c3ccc(C(=O)N[C@H]4CCCNC(=O)[C@@H]5C[C@@H](O)CN5C(=O)[C@H]([C@@H](C)O)NC(=O)[C@H](CCc5ccc(O)cc5)NC(=O)[C@@H]5C[C@@H](O)CN5C(=O)[C@H]([C@@H](C)O)NC4=O)cc3)cc2)cc1 ({pTerphenylCO(4''-OnC5H11)}-[Orn]T[Hyp][hTyr]T[Hyp]; lactam 1-C)
Activity (Candida tropicalis): Active
Activity (Candida albicans [2]): Active
Activity (Candida dubliniensis): Active
Activity (Candida parapsilosis): Active
Activity (Nakaseomyces glabratus): Active
Activity (Pichia kudriavzevii): Active

MIC (Candida albicans [1]): 0.14 µg/mL (≈ 0.13 µM)
Compound: CCCCCOc1ccc(-c2ccc(-c3ccc(C(=O)N[C@H]4CCCNC(=O)[C@@H]5C[C@@H](O)CN5C(=O)[C@H](CCCN)NC(=O)[C@H](CCc5ccc(O)cc5)NC(=O)[C@@H]5C[C@@H](O)CN5C(=O)[C@H]([C@@H](C)O)NC4=O)cc3)cc2)cc1 ({pTerphenylCO(4''-OnC5H11)}-[Orn]T[Hyp][hTyr][Orn][Hyp]; lactam 1-C)
Activity (Candida tropicalis): Active
Activity (Candida albicans [2]): Active
Activity (Candida dubliniensis): Active
Activity (Candida parapsilosis): Active
Activity (Nakaseomyces glabratus): Active
Activity (Pichia kudriavzevii): Active

MIC (Candida albicans [1]): 0.025 µg/mL (≈ 0.0229 µM)
Compound: CC[C@H](C)C[C@H](C)CCCCCCCCC(=O)N[C@H]1C[C@@H](O)[C@@H](NCCN)NC(=O)[C@@H]2[C@@H](O)CCN2C(=O)[C@H]([C@H](O)CCN)NC(=O)[C@H]([C@H](O)[C@@H](O)c2ccc(O)cc2)NC(=O)[C@@H]2C[C@@H](O)CN2C(=O)[C@H]([C@@H](C)O)NC1=O [CASPOFUNGIN]
